Source: ChEMBL document CHEMBL1124532, “Angiotensin converting enzyme inhibitors: spirapril and related compounds” (J Med Chem, 1989)
Each block holds one compound with its values, some of them ahead of it.

Legend:
[1] = target: T1, Angiotensin-converting enzyme (Rattus norvegicus) (UniProt P47820); experiment: Compound tested in vivo for inhibition of angiotensin converting enzyme in rat; assay type: organism-based
T1 sequence (whole entry): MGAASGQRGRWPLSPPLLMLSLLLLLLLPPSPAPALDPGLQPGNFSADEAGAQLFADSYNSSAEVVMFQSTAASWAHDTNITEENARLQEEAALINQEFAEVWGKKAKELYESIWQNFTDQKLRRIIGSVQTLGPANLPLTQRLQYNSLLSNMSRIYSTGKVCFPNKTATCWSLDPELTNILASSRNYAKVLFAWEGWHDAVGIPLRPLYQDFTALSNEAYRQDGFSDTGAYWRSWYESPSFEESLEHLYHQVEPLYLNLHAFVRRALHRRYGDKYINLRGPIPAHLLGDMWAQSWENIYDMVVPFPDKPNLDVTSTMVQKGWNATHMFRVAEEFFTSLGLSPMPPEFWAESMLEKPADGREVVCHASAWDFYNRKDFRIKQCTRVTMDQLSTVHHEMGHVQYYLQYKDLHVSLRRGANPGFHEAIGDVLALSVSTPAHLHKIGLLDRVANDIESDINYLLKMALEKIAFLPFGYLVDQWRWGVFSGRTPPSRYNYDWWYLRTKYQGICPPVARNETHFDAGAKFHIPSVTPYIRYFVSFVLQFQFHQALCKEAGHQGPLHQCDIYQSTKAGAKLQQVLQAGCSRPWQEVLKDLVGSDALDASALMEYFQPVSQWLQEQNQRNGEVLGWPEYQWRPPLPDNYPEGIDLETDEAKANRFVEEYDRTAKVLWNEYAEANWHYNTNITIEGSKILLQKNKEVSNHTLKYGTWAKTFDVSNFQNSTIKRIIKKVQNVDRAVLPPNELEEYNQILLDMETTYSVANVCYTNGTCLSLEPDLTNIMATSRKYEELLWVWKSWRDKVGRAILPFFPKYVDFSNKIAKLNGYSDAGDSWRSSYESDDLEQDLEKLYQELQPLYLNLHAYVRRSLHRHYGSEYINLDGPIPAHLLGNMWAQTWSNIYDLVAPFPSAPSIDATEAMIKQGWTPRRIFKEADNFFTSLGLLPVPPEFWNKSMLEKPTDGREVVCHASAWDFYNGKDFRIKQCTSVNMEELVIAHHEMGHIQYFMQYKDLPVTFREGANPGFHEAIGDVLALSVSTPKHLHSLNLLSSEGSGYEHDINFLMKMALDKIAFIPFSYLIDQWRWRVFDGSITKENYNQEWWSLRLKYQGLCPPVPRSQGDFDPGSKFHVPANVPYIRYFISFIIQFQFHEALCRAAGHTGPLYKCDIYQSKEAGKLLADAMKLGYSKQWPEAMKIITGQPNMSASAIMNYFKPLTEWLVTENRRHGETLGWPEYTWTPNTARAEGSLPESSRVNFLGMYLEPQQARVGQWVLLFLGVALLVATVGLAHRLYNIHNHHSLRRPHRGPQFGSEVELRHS
Method in brief: (§1)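 Male Sprague-Dawley rats (280–365 g) anesthetized with inactin (100 mg/kg ip) or dial urethane, with carotid blood pressure recorded. AI 1 µg/kg iv was given before and 5 min after each cumulative iv drug dose (3, 10, 30 µg/kg; EtOH/saline, ≤12% EtOH). Percent of control pressor response was regressed on log dose to give ID50 per animal, then averaged.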

[2] = target: T2, Angiotensin-converting enzyme (Rattus norvegicus, UniProt P47820); experiment: (§2) Compound tested in vitro for inhibition of Angiotensin I converting enzyme
T2 sequence (P47820 whole entry): T1 sequence (whole entry)
Method in brief: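 In vitro ACE inhibition by the Cushman–Cheung procedure using crude enzyme preparations whose batches varied over time. IC50 determined with a reference inhibitor run concurrently.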

[3] = target: T3, Angiotensin-converting enzyme (Homo sapiens, UniProt P12821); experiment: Compound was tested for inhibitory activity against angiotensin converting enzyme when administered intravenously to anesthetized dogs; conditions: Canis lupus familiaris; target entry is the homologue from another species
T3 sequence (P12821 whole entry): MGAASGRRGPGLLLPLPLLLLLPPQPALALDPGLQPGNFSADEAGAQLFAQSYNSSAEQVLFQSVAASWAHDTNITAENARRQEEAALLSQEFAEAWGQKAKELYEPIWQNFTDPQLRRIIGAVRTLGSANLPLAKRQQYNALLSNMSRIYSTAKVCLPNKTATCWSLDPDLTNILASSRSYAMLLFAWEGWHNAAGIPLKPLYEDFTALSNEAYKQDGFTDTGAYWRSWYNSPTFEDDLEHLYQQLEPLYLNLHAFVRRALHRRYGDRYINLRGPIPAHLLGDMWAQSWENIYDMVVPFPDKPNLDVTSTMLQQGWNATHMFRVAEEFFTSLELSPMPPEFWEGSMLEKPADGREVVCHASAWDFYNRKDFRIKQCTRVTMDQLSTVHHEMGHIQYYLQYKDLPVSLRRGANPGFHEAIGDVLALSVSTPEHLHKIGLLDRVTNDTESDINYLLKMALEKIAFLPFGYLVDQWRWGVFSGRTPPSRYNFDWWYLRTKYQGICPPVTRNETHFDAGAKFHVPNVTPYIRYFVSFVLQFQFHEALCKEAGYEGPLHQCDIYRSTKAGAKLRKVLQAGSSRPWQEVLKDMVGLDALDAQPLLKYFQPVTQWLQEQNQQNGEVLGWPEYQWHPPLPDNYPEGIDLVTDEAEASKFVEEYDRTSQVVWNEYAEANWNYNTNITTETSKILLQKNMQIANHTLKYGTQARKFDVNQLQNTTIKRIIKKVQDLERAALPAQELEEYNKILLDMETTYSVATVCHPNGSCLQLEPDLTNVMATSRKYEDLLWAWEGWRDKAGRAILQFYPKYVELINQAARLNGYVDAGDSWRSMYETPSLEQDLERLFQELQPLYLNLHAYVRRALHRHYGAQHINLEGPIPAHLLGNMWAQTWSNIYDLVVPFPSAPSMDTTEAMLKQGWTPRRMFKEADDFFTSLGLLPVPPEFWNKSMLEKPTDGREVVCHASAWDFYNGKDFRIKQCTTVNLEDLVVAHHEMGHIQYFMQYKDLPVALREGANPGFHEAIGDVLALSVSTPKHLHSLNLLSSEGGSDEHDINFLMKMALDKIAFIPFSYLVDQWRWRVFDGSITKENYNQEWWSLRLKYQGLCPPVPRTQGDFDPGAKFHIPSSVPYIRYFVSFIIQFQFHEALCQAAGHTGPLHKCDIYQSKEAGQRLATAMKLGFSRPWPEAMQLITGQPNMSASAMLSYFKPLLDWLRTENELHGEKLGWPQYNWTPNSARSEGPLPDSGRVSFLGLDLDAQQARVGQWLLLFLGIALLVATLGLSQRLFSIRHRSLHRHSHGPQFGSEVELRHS

[4] = organism: Canis familiaris; experiment: Compound was tested for its efficacy in dog; assay type: functional, Canis lupus familiaris
[5] = target: T1, Angiotensin-converting enzyme (Rattus norvegicus); experiment: Compound tested in vivo for inhibition of Angiotensin I converting enzyme in rat; assay type: organism-based; method in brief: as §1
[6] = target: T3, Angiotensin-converting enzyme; experiment: as §2
[7] = Compound tested in vitro for inhibition of Angiotensin I converting enzyme in rat
Method in brief: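 Cushman–Cheung method using crude ACE enzyme preparations, with batches varying over the study period. IC50 was determined, and a reference ACE inhibitor was assayed concurrently in each run.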

ID50 [1]: 0.016 mg/kg
IC50 [2]: 67 nM
ID50 [3]: 0.3 mg/kg
SMILES: CCOC(=O)[C@H](CCc1ccccc1)N[C@@H](C)C(=O)N1CC2(C[C@H]1C(=O)O)SCCS2
Efficacy [4]: 0.3 mg/kg

ID50 [5]: 0.221 mg/kg
SMILES: CCOC(=O)[C@H](CCc1ccccc1)NCC(=O)N1CC2(C[C@H]1C(=O)O)SCCS2

ID50 [5]: 0.015 mg/kg
SMILES: C[C@H](N[C@@H](CCc1ccccc1)C(=O)O)C(=O)N1CCC[C@H]1C(=O)O

ID50 [5]: 0.01 mg/kg
IC50 [6]: 200 nM
SMILES: CCOC(=O)[C@H](CCc1ccccc1)N[C@@H](CCCCN)C(=O)N1CC2(C[C@H]1C(=O)O)SCCS2

SMILES: NCCCC[C@H](N[C@@H](CCc1ccccc1)C(=O)O)C(=O)N1CCC[C@H]1C(=O)O [LISINOPRIL ANHYDROUS]
IC50 [7]: 1.2 nM

ID50 [5]: 0.01 mg/kg
IC50 [6]: 0.5 nM
SMILES: NCCCC[C@H](N[C@@H](CCc1ccccc1)C(=O)O)C(=O)N1CC2(C[C@H]1C(=O)O)SCCS2

ID50 [1]: 0.057 mg/kg
SMILES: CCOC(=O)[C@H](CCc1ccccc1)N[C@@H](C)C(=O)N1CCC[C@H]1C(=O)O

IC50 [7]: 92 nM
SMILES: CCOC(=O)C(CCc1ccccc1)N[C@@H](C)C(=O)N1CC2(C[C@H]1C(=O)O)SCCS2 (stereo partly drawn)
